Assays:
[1] = system: fork substrate with only the lagging strand; experiment: 2-AP fluorescence quenching, lagging strand fork; assay type: binding
Procedure, shortened: (§1)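 Substrates were annealed from oligos (boiled 5 min, slow-cooled), gel-purified on native 12% PAGE and quantified spectrophotometrically. After ≥10 min equilibration, emission was read at 330–430 nm (excitation 315 nm). Adenine-substituted spectra were subtracted, and fold decrease at 370 nm was taken versus no peptide.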

[2] = system: HJ substrate; experiment: dissociation from HJ; assay type: binding
[3] = system: replication fork substrate; experiment: 2-AP fluorescence quenching, replication fork; assay type: binding
Procedure, shortened: as §1

[4] = target: protein-free HJ DNA; experiment: peptide/RecG band shift assay on HJ; assay type: binding; details: read-out: dissociation constant (Kd) by band shift assay; peptide dimer, HJ
[5] = system: RuvABC complex; details: cited from earlier work
[6] = system: 1AP1 oligonucleotide alone (ssDNA); experiment: 2-AP fluorescence quenching, single oligonucleotide; assay type: binding
[7] = system: RecG binding to HJ substrate; details: cited from earlier work
[8] = system: RecG/HJ complex; experiment: displacement of RecG from HJ DNA; assay type: binding, Escherichia coli; details: 0.1 μM (WRWYCR)2
[9] = system: replication fork substrates; details: ref K. Kepple, Ph.D. Thesis, 2006; cited from earlier work
[10] = system: Lagging strand fork; experiment: 2-AP titration Kd, lagging strand fork; assay type: binding; details: Kd ratio, n = 1
Procedure, shortened: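 Each substrate carried 2-AP at strand 4, position 2 and was used at 0.1 μM in 20 mM Tris-HCl pH 7.8, 25 mM NaCl, 1 mM EDTA, 1.6% DMSO at 24°C. Peptide dimer added in 2-fold steps from 0.003125 μM, 3 min each. Excitation 315 nm, emission 330–430 nm. Adenine background subtracted, 365–375 nm averaged. Fc fitted by least squares to pooled 2–3 dilution series. Value given as Kd relative to HJ Kd.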

Kd [4]: 12.5 nM | disappearance of band with two RecG monomers per HJ [8]: takes far longer to disappear | Fold reduced versus HJ [10]: 5.5
Substance: (WRWYCR)2 (disulfide)
fold decrease in 2-AP fluorescence at 370 nm ([1]; Lag-1AP1 (central base), 0.05 μM dimer, 0.25:1): 1.0 fold | fold decrease in 2-AP fluorescence at 370 nm ([1]; Lag-1AP1 (central base), 0.2 μM dimer, 1:1): 1.0 fold | fold decrease in 2-AP fluorescence at 370 nm ([1]; Lag-1AP1 (central base), 0.8 μM dimer, 4:1): 1.3 fold | fold decrease in 2-AP fluorescence at 370 nm ([1]; Lag-1AP1 (central base), 1.6 μM dimer, 8:1): 2.0 fold | 2-AP quenching ([1]; Lag-1AP1, 4- and 8-fold molar excess): quenched | 2-AP quenching ([1]; Lag-3AP2): only very weak quenching | fold decrease in 2-AP fluorescence at 370 nm ([1]; Lag-3AP2, 0.05 μM dimer, 0.25:1): 1.0 fold | fold decrease in 2-AP fluorescence at 370 nm ([1]; Lag-3AP2, 0.2 μM dimer, 1:1): 1.0 fold | fold decrease in 2-AP fluorescence at 370 nm ([1]; Lag-4AP1 (central base), 0.05 μM dimer, 0.25:1): 1.0 fold | fold decrease in 2-AP fluorescence at 370 nm ([1]; Lag-4AP1 (central base), 0.8 μM dimer, 4:1): 1.3 fold | fold decrease in 2-AP fluorescence at 370 nm ([1]; Lag-4AP1 (central base), 1.6 μM dimer, 8:1): 1.9 fold | 2-AP quenching ([1]; Lag-4AP1 and Lag-4AP2): quenched strongly | fold decrease in 2-AP fluorescence at 370 nm ([1]; Lag-4AP2 (central base), 0.05 μM dimer, 0.25:1): 1.0 fold | fold decrease in 2-AP fluorescence at 370 nm ([1]; Lag-4AP2 (central base), 0.8 μM dimer, 4:1): 1.3 fold | fold decrease in 2-AP fluorescence at 370 nm ([1]; Lag-4AP2 (central base), 1.6 μM dimer, 8:1): 1.6 fold | fold decrease in 2-AP fluorescence at 370 nm ([1]; Lag-4AP3, 0.05 μM dimer, 0.25:1): 1.0 fold | fold decrease in 2-AP fluorescence at 370 nm ([1]; Lag-4AP3, 0.2 μM dimer, 1:1): 1.0 fold | fold decrease in 2-AP fluorescence at 370 nm ([1]; Lag-4AP3, 0.8 μM dimer, 4:1): 1.2 fold | fold decrease in 2-AP fluorescence at 370 nm ([1]; Lag-4AP3, 1.6 μM dimer, 8:1): 1.3 fold | 2-AP quenching ([1]; Lag-4AP3 and Lag-4AP4): quenched relatively weakly | fold decrease in 2-AP fluorescence at 370 nm ([1]; Lag-4AP4, 0.05 μM dimer, 0.25:1): 1.0 fold | fold decrease in 2-AP fluorescence at 370 nm ([1]; Lag-4AP4, 0.2 μM dimer, 1:1): 1.0 fold | fold decrease in 2-AP fluorescence at 370 nm ([1]; Lag-4AP4, 1.6 μM dimer, 8:1): 1.0 fold | time for half of bound peptide to dissociate ([2]; 0.015 μM (WRWYCR)2, 1 nM labeled HJ, 0.2 μM unlabeled HJ (200X), 4°C): More than an hour | dissociation slower than RecG ([2]; peptide vs RecG, from HJ): about 2 X | fold decrease in 2-AP fluorescence at 370 nm ([3]; Fork-1AP1 (central base), 0.05 μM dimer, 0.25:1): 1.0 fold | fold decrease in 2-AP fluorescence at 370 nm ([3]; Fork-1AP1 (central base), 0.2 μM dimer, 1:1): 1.0 fold | fold decrease in 2-AP fluorescence at 370 nm ([3]; Fork-1AP1 (central base), 0.8 μM dimer, 4:1): 1.2 fold | fold decrease in 2-AP fluorescence at 370 nm ([3]; Fork-3AP2, 0.2 μM dimer, 1:1): 1.0 fold | fold decrease in 2-AP fluorescence at 370 nm ([3]; Fork-3AP2, 1.6 μM dimer, 8:1): 1.2 fold | fold decrease in 2-AP fluorescence at 370 nm ([3]; Fork-4AP1 (central base), 0.05 μM dimer, 0.25:1): 1.0 fold | fold decrease in 2-AP fluorescence at 370 nm ([3]; Fork-4AP1 (central base), 1.6 μM dimer, 8:1): 1.7 fold | fold decrease in 2-AP fluorescence at 370 nm ([3]; Fork-4AP2 (central base), 0.05 μM dimer, 0.25:1): 1.0 fold | fold decrease in 2-AP fluorescence at 370 nm ([3]; Fork-4AP2 (central base), 0.2 μM dimer, 1:1): 1.0 fold | fold decrease in 2-AP fluorescence at 370 nm ([3]; Fork-4AP3, 0.05 μM dimer, 0.25:1): 1.0 fold | fold decrease in 2-AP fluorescence at 370 nm ([3]; Fork-4AP3, 0.2 μM dimer, 1:1): 1.0 fold | fold decrease in 2-AP fluorescence at 370 nm ([3]; Fork-4AP3, 0.8 μM dimer, 4:1): 1.2 fold | fold decrease in 2-AP fluorescence at 370 nm ([3]; Fork-4AP4, 0.05 μM dimer, 0.25:1): 1.0 fold | fold decrease in 2-AP fluorescence at 370 nm ([3]; Fork-4AP4, 0.2 μM dimer, 1:1): 1.0 fold | fold decrease in 2-AP fluorescence at 370 nm ([3]; Fork-4AP4, 0.8 μM dimer, 4:1): 1.0 fold | fold decrease in 2-AP fluorescence at 370 nm ([3]; Fork-4AP4, 1.6 μM dimer, 8:1): 1.2 fold | inhibition of HJ resolution by RuvABC [5]: inhibit | IC50 ([5]; read-out: IC50, RuvABC): ~50 nM | 2-AP quenching ([6]; 8-fold molar excess of peptide, data not shown): no significant quenching | 2-AP quenching ([6]; 16-fold peptide excess): Quenching begins | 2-AP quenching ([6]; 32-fold excess): increases | complexes formed when peptide and RecG are added together to HJ [7]: mostly peptide–HJ complexes | binding to replication forks by band shift [9]: unable to detect binding

Source: article PMC2532710 (Nucleic Acids Research, 2008)
